# Measured values from different studies.
# Protocols differ between the studies behind these lines.
# Target: Mitogen-activated protein kinase kinase kinase 9 (MAP3K9, Homo sapiens, UniProt P80192)
SMILES,test,setting,quantity,result
O=C(NCCCNc1nc(Nc2cccc(NC(=O)N3CCCC3)c2)ncc1I)c1cccs1,"enzyme activity, inhibitor, radiometric",1 µM,remaining activity,4%
CC/C(=N\NC(=O)NCc1cccc(O)c1)c1ccc(O)c(C)c1O,"enzyme activity, inhibitor",0.1 µM,inhibition,5.1%
Cc1nn(CC(F)(F)F)cc1Nc1ncc(Br)c(NCc2ccc(S(N)(=O)=O)cc2)n1,"enzyme activity, inhibitor, radiometric",1 µM,remaining activity,80%
CCCS(=O)(=O)Nc1ccc(F)c(C(=O)c2c[nH]c3ncc(-c4ccc(Cl)cc4)cc23)c1F,"enzyme activity, inhibitor",1 µM,inhibition,< 10%
CNC(=O)Nc1ccc2c(c1)[C@@]1(CC2)OC(=O)N(CC(=O)N(Cc2ccc(F)cc2)[C@@H](C)C(F)(F)F)C1=O,"cell-free assay, competition with immobilised ligand",1 µM,remaining binding,100%
CNC(=O)c1cc(Oc2ccc(NC(=O)Nc3ccc(Cl)c(C(F)(F)F)c3)cc2)ccn1,"enzyme activity, inhibitor",0.3 µM,inhibition,-6%
NS(=O)(=O)c1ccc(CNc2nc(Nc3cccc(CN4CCOCC4)c3)ncc2Br)cc1,"enzyme activity, inhibitor, radiometric",1 µM,remaining activity,25%
COc1cc(Nc2cnc(C#N)c(O[C@H](C)CN(C)C)n2)ncc1-c1cnn(C)c1,"enzyme activity, inhibitor, radiometric",1 µM,remaining activity,92%
c1cc(CN2CCOCC2)cc(Nc2nccc(NCCc3cnc[nH]3)n2)c1,"enzyme activity, inhibitor, radiometric",1 µM,remaining activity,73%
CN(C)CC#Cc1ccc(OCCCc2sc(N3CCc4cccc(C(=O)Nc5nc6ccccc6s5)c4C3)nc2C(=O)O)c(F)c1,"cell-free assay, competition with immobilised ligand",1 µM,remaining binding,92%
Oc1cccc(-c2nc(N3CCOCC3)c3oc4ncccc4c3n2)c1,cell-free assay,0.5 µM,remaining signal,103%
c1cc(CN2CCOCC2)cc(Nc2ncc(C3CC3)c(NCCc3c[nH]cn3)n2)c1,"enzyme activity, inhibitor, radiometric",1 µM,remaining activity,7%
C[C@H](c1ccnc(Nc2nc3ccc(-c4cc(N(C)C)ncn4)cc3[nH]2)c1)N1CCN(C(=O)CC(F)(F)F)CC1,"cell-free assay, competition with immobilised ligand",0.1 µM,remaining binding,100%
O=C(Nc1cccc(Nc2ncc(Br)c(NCCc3cnc[nH]3)n2)c1)N1CCCC1,"enzyme activity, inhibitor, radiometric",1 µM,remaining activity,5%
N#CCCc1ccc2c(c1)-c1[nH]c3ccc([N+](=O)[O-])cc3c1CC(=O)N2,cell-free assay,0.5 µM,remaining signal,18.2%
Cc1ccc(Nc2nccc(N(C)c3ccc4c(C)n(C)nc4c3)n2)cc1S(N)(=O)=O,"enzyme activity, inhibitor",0.3 µM,inhibition,88%
O=C(O)[C@H]1[C@H](Cn2nnc3ccccc3c2=O)CC[C@@H]1C(=O)c1ccc(OCCC2CCOCC2)cc1,"cell-free assay, competition with immobilised ligand",1 µM,remaining binding,81%
O=C1NC(=O)c2cc(Nc3ccc(F)cc3)c(Nc3ccc(F)cc3)cc21,cell-free assay,0.5 µM,remaining signal,102%
Cn1c(=O)n(-c2ccc(C(C)(C)C#N)cc2)c2c3cc(-c4cnc5ccccc5c4)ccc3ncc21,"enzyme activity, inhibitor",10 µM,remaining activity,67%
CO[C@H]1CC[C@H](CNc2ccc(S(=O)(=O)NC(=O)c3ccc(N4CCN(CC5=C(c6ccc(Cl)cc6)CC(C)(C)CC5)CC4)cc3Oc3cnc4[nH]ccc4c3)cc2[N+](=O)[O-])CC1,"cell-free assay, competition with immobilised ligand",1 µM,remaining binding,84%
NS(=O)(=O)c1ccc(CNc2nc(Nc3cccc(NC(=O)N4CCCC4)c3)ncc2Br)cc1,"enzyme activity, inhibitor, radiometric",1 µM,remaining activity,30%
c1ccc(CNc2nc(N3CCOc4ccccc43)nc3c2CCCC3)cc1,"target engagement in cells, inhibitor, chemoproteomics",20 mM,inhibition,3.8%
COc1cc2ncnc(Nc3ccc(Oc4ccccc4)c(C)c3C)c2cc1OC,"enzyme activity, inhibitor",1 µM,inhibition,1%
COc1cccc(CNC(=O)c2nc3scc(COCc4ccc(C(=O)O)cc4)c3c(=O)[nH]2)c1,"cell-free assay, competition with immobilised ligand",1 µM,remaining binding,100%
CC(C)c1ccc(NC(=O)c2cccs2)c(-c2nc3ccccc3[nH]c2=O)c1,"enzyme activity, inhibitor",1 µM,activity vs control,92%
Cc1c(C(=O)O)cc(-c2ccc(C3CCNCC3)cc2)c2ccc(-c3ccc(C(F)(F)F)cc3)cc12,"binding, competition with immobilised ligand",1 µM,remaining binding,92%
Cc1nn(CC(F)(F)F)cc1Nc1nccc(NCCc2cnc[nH]2)n1,"enzyme activity, inhibitor, radiometric",1 µM,remaining activity,77%
Nc1ncnc2occ(-c3ccc(NC(=O)Nc4cc(C(F)(F)F)ccc4F)cc3)c12,"cell-free assay, inhibitor",20 µM,remaining signal,2%
CN(c1ccnc(CNc2nc(Nc3ccc4c(c3)CC(=O)N4)ncc2C(F)(F)F)n1)S(C)(=O)=O,"cell-free assay, competition with immobilised ligand",1 µM,remaining binding,41%
